Measured values as given in ChEMBL document CHEMBL1821616, “New insights into the structural requirements for pro-apoptotic agents based on 2,4-diaminoquinazoline, 2,4-diaminopyrido[2,3-d]pyrimidine and 2,4-diaminopyrimidine derivatives” (Eur J Med Chem, 2011).
Active and inactive are the calls of the source. No cut-off for these calls is given here.

What was measured:
[1] = Cytotoxicity against human CRL8799 cells assessed as cell survival at 20 to 100 uM after 72 hrs by neutral red dye assay; format: cell-based; details: read-out: Survival
In short: (§1)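 The non-tumoral lines were grown with 10% FBS plus penicillin/streptomycin, as monolayers at 37 °C in 5% CO2: CRL-8799 in MEG medium and CRL-11233 in BEGM. Compounds in DMSO (≤0.5% v/v final) were applied for 72 h. Survival was read by neutral red uptake against 0.5% DMSO solvent-treated controls, as the mean of triplicates.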

[2] = tested on: T-24; assay: Cytotoxicity against human T24 cells after 72 hrs by neutral red dye assay; format: functional, cell-based; details: T-24, 72 h
In short: (§2)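 Human tumour cells were grown as monolayers with 10% FBS and penicillin/streptomycin at 37 °C in 5% CO2 (HT-29 and T-24 in McCoy's, MDA-MB-231 in Leibovitz). They were exposed to compound in DMSO (≤0.5% v/v final) at screening concentrations of 20 and 100 μM for 72 h and read by neutral red uptake. Survival is relative to cells given DMSO only, in triplicate.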

[3] = tested on: MDA-MB-231; assay: Induction of apoptosis in human MDA-MB-231 cells assessed as DNA fragmentation after 24 hrs by ELISA relative to control; format: functional
In short: (§3)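 DNA fragmentation was measured with the Cell Death Detection ELISA Plus kit after treatment of cultured tumour cells. The signal is expressed relative to untreated control cultures, which are set to 1.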

[4] = tested on: T-24; assay: Induction of apoptosis in human T24 cells assessed as caspase3 activation at IC50 after 48 hrs by FACS analysis relative to control; format: functional
In short: (§4)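 Active caspase-3 was detected by flow cytometry with a FITC anti-active-caspase-3 antibody kit, with readings at 14, 24 and 48 h. Treated cells were compared with untreated control cells. Results are scored as (+) for an increase of about 50% and (++) for a larger rise.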

[5] = tested on: HT-29; assay: Cytotoxicity against human HT-29 cells after 72 hrs by neutral red dye assay; format: functional, cell-based; details: HT-29, 72 h; in short: as §2
[6] = Cytotoxicity against human CRL11233 cells assessed as cell survival at 20 to 100 uM after 72 hrs by neutral red dye assay; format: cell-based; details: read-out: Survival; in short: as §1
[7] = tested on: HT-29; assay: Induction of apoptosis in human HT-29 cells assessed as DNA fragmentation after 48 hrs by ELISA relative to control; format: functional; in short: as §3
[8] = tested on: HT-29; assay: Cytotoxicity against human HT-29 cells assessed as cell survival at 100 uM after 72 hrs by neutral red dye assay; format: functional; details: HT-29, 72 h, read-out: Survival
In short: (§5)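 HT-29 and T-24 cells were grown in McCoy's medium and MDA-MB-231 in Leibovitz, each with 10% FBS plus penicillin/streptomycin, as monolayers at 37 °C in 5% CO2. Compounds in DMSO (≤0.5% v/v final) were applied for 72 h. Survival was read by neutral red uptake against 0.5% DMSO-treated cells, as the mean of triplicates.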

[9] = tested on: MDA-MB-231; assay: Cytotoxicity against human MDA-MB-231 cells assessed as cell survival at 100 uM after 72 hrs by neutral red dye assay; format: functional; details: MDA-MB-231, 72 h, read-out: Survival; in short: as §5
[10] = tested on: MDA-MB-231; assay: Cytotoxicity against human MDA-MB-231 cells after 72 hrs by neutral red dye assay; format: functional, cell-based; details: MDA-MB-231, 72 h; in short: as §2
[11] = tested on: T-24; assay: Cytotoxicity against human T24 cells assessed as cell survival at 100 uM after 72 hrs by neutral red dye assay; format: functional; details: T-24, 72 h, read-out: Survival; in short: as §5
[12] = tested on: T-24; assay: Induction of apoptosis in human T24 cells assessed as DNA fragmentation after 48 hrs by ELISA relative to control; format: functional; in short: as §3
[13] = tested on: HT-29; assay: Induction of apoptosis in human HT-29 cells assessed as caspase3 activation at IC50 after 48 hrs by FACS analysis relative to control; format: functional; in short: as §4

## c1ccc(CNc2nc(NCc3ccccc3)c3cccnc3n2)cc1
[1]
  viability at 72 h, up to 100 µM: 85%
[2]
  IC50: 13.4 µM
[3]
  Activity: inactive
[4]
  Activity: 50%
[5]
  IC50: 11 µM
[6]
  viability at 72 h, up to 100 µM: 90%
[7]
  fold change (FC): 2.5
[8]
  viability at 100 µM: < 45%
[9]
  viability at 100 µM: < 45%
[10]
  IC50: 10.3 µM
[11]
  viability at 100 µM: < 45%
[12]
  fold change (FC): 4.6

## CCCCCCNc1nc(SCC)nc2ncccc12
[2]
  IC50: 5.9 µM
[3]
  fold change (FC): 3.3
[5]
  IC50: 22.5 µM
[7]
  fold change (FC): 8.1
[8]
  viability at 100 µM: < 45%
[13]
  Activity: 75%
[9]
  viability at 100 µM: < 45%
[10]
  IC50: 1.4 µM
[11]
  viability at 100 µM: < 45%
[12]
  fold change (FC): 1.5

## c1ccc2c(CCNc3nc(NCCc4c[nH]c5ccccc45)c4cccnc4n3)c[nH]c2c1
[1]
  viability at 72 h, up to 100 µM: 56%
[2]
  IC50: 7.7 µM
[3]
  Activity: inactive
[5]
  IC50: 3 µM
[7]
  fold change (FC): 3
[8]
  viability at 100 µM: < 45%
[13]
  Activity: 75%
[9]
  viability at 100 µM: < 45%
[10]
  IC50: 5.1 µM
[11]
  viability at 100 µM: < 45%
[12]
  Activity: inactive

## COc1ccc(CNc2nc(NCc3ccc(OC)cc3)c3cccnc3n2)cc1
[1]
  viability at 72 h, up to 100 µM: 85%
[3]
  fold change (FC): 1.5
[6]
  viability at 72 h, up to 100 µM: 100%
[7]
  fold change (FC): 2.7
[8]
  viability at 100 µM: < 45%
[13]
  Activity: 50%
[9]
  viability at 100 µM: < 45%
[10]
  IC50: 2.9 µM
[11]
  viability at 100 µM: < 45%
[12]
  fold change (FC): 2.3

## CCCCCNc1nc(SCCCC)nc2ncccc12
[1]
  viability at 72 h, up to 100 µM: 84%
[2]
  IC50: 8.9 µM
[3]
  fold change (FC): 1.7
[4]
  Activity: 50%
[5]
  IC50: 12.6 µM
[6]
  viability at 72 h, up to 100 µM: 76%
[7]
  fold change (FC): 1.9
[8]
  viability at 100 µM: < 45%
[9]
  viability at 100 µM: < 45%
[10]
  IC50: 6.3 µM
[11]
  viability at 100 µM: < 45%
[12]
  Activity: inactive

## Cc1ccc(CCNc2nc(NCCc3ccc(C)cc3)c3ccccc3n2)cc1
[1]
  viability at 72 h, up to 100 µM: 0%
[2]
  IC50: 2.17 µM
[3]
  fold change (FC): 2.4
[5]
  IC50: 1.64 µM
[6]
  viability at 72 h, up to 100 µM: 0%
[7]
  Activity: inactive
[8]
  viability at 100 µM: < 45%
[13]
  Activity: 50%
[9]
  viability at 100 µM: < 45%
[10]
  IC50: 4.65 µM
[11]
  viability at 100 µM: < 45%
[12]
  Activity: inactive

## c1ccc(CCNc2nc(NCCc3ccccc3)c3ccccc3n2)cc1
[1]
  viability at 72 h, up to 100 µM: 92%
[2]
  IC50: 2.86 µM
[3]
  Activity: inactive
[4]
  Activity: 50%
[5]
  IC50: 2.3 µM
[6]
  viability at 72 h, up to 100 µM: 100%
[7]
  Activity: inactive
[8]
  viability at 100 µM: < 45%
[9]
  viability at 100 µM: < 45%
[10]
  IC50: 2.18 µM
[11]
  viability at 100 µM: < 45%
[12]
  Activity: inactive

## CCCCCNc1nc(NCCCCC)c2cccnc2n1
[1]
  viability at 72 h, up to 100 µM: 100%
[2]
  IC50: 0.7 µM
[3]
  fold change (FC): 2.8
[5]
  IC50: 0.58 µM
[6]
  viability at 72 h, up to 100 µM: 54%
[7]
  fold change (FC): 0.9
[8]
  viability at 100 µM: < 45%
[9]
  viability at 100 µM: < 45%
[10]
  IC50: 1.2 µM
[11]
  viability at 100 µM: < 45%
[12]
  fold change (FC): 4.4

## c1ccc(CCNc2ccnc(NCCc3ccccc3)n2)cc1
[1]
  viability at 72 h, up to 100 µM: 5%
[2]
  IC50: 9.14 µM
[3]
  fold change (FC): 1.3
[5]
  IC50: 6.97 µM
[6]
  viability at 72 h, up to 100 µM: 5%
[7]
  Activity: inactive
[8]
  viability at 100 µM: < 45%
[9]
  viability at 100 µM: < 45%
[10]
  IC50: 3.01 µM
[11]
  viability at 100 µM: < 45%
[12]
  fold change (FC): 1.2

## c1ccc(CCCCNc2nc(NCCCCc3ccccc3)c3cccnc3n2)cc1
[1]
  viability at 72 h, up to 100 µM: 86%
[2]
  IC50: 1.4 µM
[3]
  Activity: inactive
[5]
  IC50: 5 µM
[6]
  viability at 72 h, up to 100 µM: 82%
[7]
  fold change (FC): 1.4
[8]
  viability at 100 µM: < 45%
[13]
  Activity: 50%
[9]
  viability at 100 µM: < 45%
[10]
  IC50: 1.1 µM
[11]
  viability at 100 µM: < 45%
[12]
  fold change (FC): 4.6

## CCCNc1nc(NCCC)c2ccccc2n1
[1]
  viability at 72 h, up to 100 µM: 0%
[2]
  IC50: 28.9 µM
[3]
  Activity: inactive
[5]
  IC50: 18.9 µM
[6]
  viability at 72 h, up to 100 µM: 66%
[7]
  Activity: inactive
[8]
  viability at 100 µM: < 45%
[9]
  viability at 100 µM: < 45%
[10]
  IC50: 4.43 µM
[11]
  viability at 100 µM: < 45%
[12]
  fold change (FC): 2

## COc1ccc(CNc2nc(NCc3ccc(OC)cc3)c3ccccc3n2)cc1
[1]
  viability at 72 h, up to 100 µM: 0%
[2]
  IC50: 3.87 µM
[3]
  Activity: inactive
[5]
  IC50: 2.88 µM
[6]
  viability at 72 h, up to 100 µM: 100%
[7]
  fold change (FC): 8.5
[8]
  viability at 100 µM: < 45%
[13]
  Activity: 50%
[9]
  viability at 100 µM: < 45%
[10]
  IC50: 3.87 µM
[11]
  viability at 100 µM: < 45%
[12]
  fold change (FC): 5

## c1ccc(CCCNc2nc(NCCCc3ccccc3)c3cccnc3n2)cc1
[1]
  viability at 72 h, up to 100 µM: 0%
[2]
  IC50: 13.2 µM
[3]
  fold change (FC): 1.6
[5]
  IC50: 1.7 µM
[6]
  viability at 72 h, up to 100 µM: 0%
[7]
  fold change (FC): 6
[8]
  viability at 100 µM: < 45%
[13]
  Activity: 50%
[9]
  viability at 100 µM: < 45%
[10]
  IC50: 5.8 µM
[11]
  viability at 100 µM: < 45%
[12]
  fold change (FC): 3.1

## c1ccc(CCCNc2ccnc(NCCCc3ccccc3)n2)cc1
[1]
  viability at 72 h, up to 100 µM: 10%
[2]
  IC50: 8.67 µM
[3]
  fold change (FC): 3.2
[5]
  IC50: 12.4 µM
[6]
  viability at 72 h, up to 100 µM: 1%
[7]
  Activity: inactive
[8]
  viability at 100 µM: < 45%
[13]
  Activity: 50%
[9]
  viability at 100 µM: < 45%
[10]
  IC50: 0.36 µM
[11]
  viability at 100 µM: < 45%
[12]
  fold change (FC): 1.7
